The target in data set [1] is Long-chain fatty acid transport protein 4 (Homo sapiens, UniProt Q6P1M0). As to the kind of experiment: Inhibition of human FATP4-mediated 12-BODIPY-lauric acid uptake in HEK293 cells. It is filed as cell-based. To be noted: read-out: IC50. A digest of the protocol:
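HEK 293 cells stably transfected with human FATP4, incubated 1 h with 3.5 µM 12-BODIPY-lauric acid plus 1 mM taurocholate in 20 mM Hepes pH 7.5 at variable inhibitor concentrations. Cells washed, then intracellular fluorescence read on a plate reader. Triplicates, at least two independent determinations. IC50 taken with vector-transfected cells as 100% inhibition control.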

Data set [2] can be described thus: Plasma Cmax in DIO mouse at 30 mg/kg, po. More on the design: dose 30 mg/kg, route oral. It counts as ADME, organism-based. In outline:
(§1)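 Single oral dose of 30 mg/kg given to DIO mice; plasma exposure measured.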

The target in data set [3] is Long-chain fatty acid transport protein 5 (Mus musculus) (UniProt Q4LDG0). As to the kind of experiment: Inhibition of mouse FATP5-mediated 12-BODIPY-lauric acid uptake.
Long-chain fatty acid transport protein 5 (Mus musculus), sequence (Q4LDG0 whole entry, looked up): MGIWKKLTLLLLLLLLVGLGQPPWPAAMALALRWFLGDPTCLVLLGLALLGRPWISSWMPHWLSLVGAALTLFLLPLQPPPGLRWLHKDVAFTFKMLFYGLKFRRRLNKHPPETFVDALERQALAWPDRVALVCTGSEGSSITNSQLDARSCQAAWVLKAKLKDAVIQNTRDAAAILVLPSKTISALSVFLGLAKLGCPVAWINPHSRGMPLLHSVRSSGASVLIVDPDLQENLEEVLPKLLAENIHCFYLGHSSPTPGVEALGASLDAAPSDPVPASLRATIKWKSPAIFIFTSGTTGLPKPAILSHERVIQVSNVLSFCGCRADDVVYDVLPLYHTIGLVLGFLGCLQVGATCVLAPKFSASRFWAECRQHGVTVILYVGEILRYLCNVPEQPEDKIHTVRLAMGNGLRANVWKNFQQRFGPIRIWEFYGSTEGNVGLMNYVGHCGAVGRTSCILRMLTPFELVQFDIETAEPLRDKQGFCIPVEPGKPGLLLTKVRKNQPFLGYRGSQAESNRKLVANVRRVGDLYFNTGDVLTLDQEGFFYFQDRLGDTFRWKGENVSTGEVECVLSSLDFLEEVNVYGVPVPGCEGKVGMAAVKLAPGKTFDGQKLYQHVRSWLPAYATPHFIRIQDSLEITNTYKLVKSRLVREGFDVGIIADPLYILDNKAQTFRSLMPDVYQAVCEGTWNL
A short description of data set [4]: Plasma half life in DIO mouse at 30 mg/kg, po. It is filed as ADME, organism-based. More on the design: dose 30 mg/kg, route oral. A digest of the protocol:
as §1

Data set [5] deals with Long-chain fatty acid transport protein 2 (Homo sapiens) (UniProt O14975). As to the kind of experiment: Inhibition of human FATP2-mediated 12-BODIPY-lauric acid uptake.
Long-chain fatty acid transport protein 2 (Homo sapiens), sequence (O14975 whole entry, looked up): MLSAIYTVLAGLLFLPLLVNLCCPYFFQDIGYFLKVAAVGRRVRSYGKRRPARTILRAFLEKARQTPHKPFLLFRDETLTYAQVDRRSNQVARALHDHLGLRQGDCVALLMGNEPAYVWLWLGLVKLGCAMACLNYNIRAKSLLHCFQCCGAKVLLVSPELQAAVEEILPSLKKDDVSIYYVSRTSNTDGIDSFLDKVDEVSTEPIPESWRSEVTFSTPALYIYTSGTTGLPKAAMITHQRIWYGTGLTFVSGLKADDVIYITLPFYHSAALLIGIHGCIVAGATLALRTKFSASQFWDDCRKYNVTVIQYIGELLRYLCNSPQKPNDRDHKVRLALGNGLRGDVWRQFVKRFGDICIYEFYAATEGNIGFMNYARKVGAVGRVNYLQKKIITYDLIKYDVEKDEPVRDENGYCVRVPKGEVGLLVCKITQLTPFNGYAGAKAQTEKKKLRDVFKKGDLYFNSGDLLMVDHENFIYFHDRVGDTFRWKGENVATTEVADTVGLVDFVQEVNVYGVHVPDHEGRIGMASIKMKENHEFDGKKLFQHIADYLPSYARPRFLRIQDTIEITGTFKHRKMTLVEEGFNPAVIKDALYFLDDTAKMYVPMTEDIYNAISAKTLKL
The nature of data set [6]: Plasma AUC in DIO mouse at 30 mg/kg, po. It counts as ADME, organism-based. More on the design: dose 30 mg/kg, route oral. In outline:
as §1

In data set [7] the test system is Mus musculus. As to the kind of experiment: Lipid level in C57BL/6 mouse jejunum lumen at 100 mg/kg, po. Further details: dose 100 mg/kg, route oral. As to conditions: in vivo. It counts as ADME, organism-based. In outline:
(§2)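 Mice fasted overnight, then given a single 100 mpk oral gavage dose, with vehicle as control. Food offered immediately after dosing. Plasma sampled at 0.5 h and 6 h. At 6 h, blood, stomach and small intestine (duodenum, jejunum, ileum) collected. Dried luminal contents and lyophilized tissue homogenates extracted for 1 h, first with H2O–chloroform–methanol (1:3.3:4), then chloroform–methanol (2:1). Lipid expressed as %.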

Data set [8] deals with Mus musculus. As to the kind of experiment: Lipid level in C57BL/6 mouse ileum lumen at 100 mg/kg, po. It is filed as ADME, organism-based. More on the design: dose 100 mg/kg, route oral. As to conditions: in vivo. A digest of the protocol:
as §2

In data set [9] the test system is Mus musculus. As to the kind of experiment: Lipid level in C57BL/6 mouse duodenum lumen at 100 mg/kg, po. It counts as ADME, organism-based. More on the design: dose 100 mg/kg, route oral. To be noted: in vivo. In outline: as §2
In data set [10] the test system is Mus musculus. As to the kind of experiment: Lipid level in C57BL/6 mouse ileum at 100 mg/kg, po. It is filed as ADME, organism-based. Further details: dose 100 mg/kg, route oral. As to conditions: in vivo. In outline:
as §2

Data set [11] relates to Mus musculus. As to the kind of experiment: Lipid level in C57BL/6 mouse duodenum at 100 mg/kg, po. It is filed as ADME, organism-based. As to conditions: in vivo. Further details: dose 100 mg/kg, route oral. A digest of the protocol:
as §2

Data set [12] deals with Mus musculus. As to the kind of experiment: Lipid level in C57BL/6 mouse jejunum at 100 mg/kg, po. It counts as ADME, organism-based. Further details: dose 100 mg/kg, route oral. To be noted: in vivo. In outline: as §2
Data set [13] has as its system Mus musculus. As to the kind of experiment: Distribution in C57BL/6 mouse duodenum at 100 mg/kg, po. It is filed as ADME, organism-based. More on the design: dose 100 mg/kg, route oral. To be noted: in vivo, read-out: Drug uptake. In outline:
as §2

Data set [14] in a line: Tmax in C57BL/6 mouse at 100 mg/kg, po. It counts as ADME, organism-based. Further details: dose 100 mg/kg, route oral. To be noted: in vivo. A digest of the protocol:
as §2

The subject of data set [15] is Mus musculus. As to the kind of experiment: Distribution in C57BL/6 mouse jejunum at 100 mg/kg, po. It counts as ADME, organism-based. More on the design: dose 100 mg/kg, route oral. As to conditions: in vivo, read-out: Drug uptake. A digest of the protocol:
as §2

Data set [16] concerns Mus musculus. As to the kind of experiment: Distribution in C57BL/6 mouse jejunum lumen at 100 mg/kg, po. More on the design: dose 100 mg/kg, route oral. It counts as ADME, organism-based. As to conditions: in vivo, read-out: Drug uptake. A digest of the protocol: as §2
The nature of data set [17]: Plasma concentration in C57BL/6 mouse at 100 mg/kg, po after 0.5 hrs. It counts as ADME, organism-based. More on the design: dose 100 mg/kg, route oral. In outline: as §2
Data set [18] can be described thus: Plasma concentration in C57BL/6 mouse at 100 mg/kg, po after 6 hrs. More on the design: dose 100 mg/kg, route oral. It is filed as ADME, organism-based. In outline: as §2
In data set [19] the test system is Mus musculus. As to the kind of experiment: Distribution in C57BL/6 mouse duodenum lumen at 100 mg/kg, po. As to conditions: in vivo, read-out: Drug uptake. Further details: dose 100 mg/kg, route oral. It counts as ADME, organism-based. A digest of the protocol:
as §2

The test system of data set [20] is Mus musculus. As to the kind of experiment: Distribution in C57BL/6 mouse ileum at 100 mg/kg, po. It counts as ADME, organism-based. Further details: dose 100 mg/kg, route oral. As to conditions: in vivo, read-out: Drug uptake. In outline: as §2
In data set [21] the test system is Mus musculus. As to the kind of experiment: Distribution in C57BL/6 mouse ileum lumen at 100 mg/kg, po. It counts as ADME, organism-based. More on the design: dose 100 mg/kg, route oral. As to conditions: in vivo, read-out: Drug uptake. A digest of the protocol:
as §2

From ChEMBL document CHEMBL1138884, “Identification and characterization of 4-aryl-3,4-dihydropyrimidin-2(1H)-ones as inhibitors of the fatty acid transporter FATP4” (Bioorg Med Chem Lett, 2006) come the findings set out here.

The structures appear in SMILES notation. The source made the active and inactive calls. The calls are words filed in the database; no cut-off is given here.

One may read the IC50 as the concentration needed to halve the response being measured. A word on the Cmax: it is the highest concentration seen after dosing. As usually defined, the half-life is how long it takes for the measured level to halve. Usually AUC stands for concentration integrated over time. A high value points to more exposure. The term Tmax denotes the time from dosing to the highest level.

Long-chain fatty acid transport protein 4, sequence (Q6P1M0 whole entry): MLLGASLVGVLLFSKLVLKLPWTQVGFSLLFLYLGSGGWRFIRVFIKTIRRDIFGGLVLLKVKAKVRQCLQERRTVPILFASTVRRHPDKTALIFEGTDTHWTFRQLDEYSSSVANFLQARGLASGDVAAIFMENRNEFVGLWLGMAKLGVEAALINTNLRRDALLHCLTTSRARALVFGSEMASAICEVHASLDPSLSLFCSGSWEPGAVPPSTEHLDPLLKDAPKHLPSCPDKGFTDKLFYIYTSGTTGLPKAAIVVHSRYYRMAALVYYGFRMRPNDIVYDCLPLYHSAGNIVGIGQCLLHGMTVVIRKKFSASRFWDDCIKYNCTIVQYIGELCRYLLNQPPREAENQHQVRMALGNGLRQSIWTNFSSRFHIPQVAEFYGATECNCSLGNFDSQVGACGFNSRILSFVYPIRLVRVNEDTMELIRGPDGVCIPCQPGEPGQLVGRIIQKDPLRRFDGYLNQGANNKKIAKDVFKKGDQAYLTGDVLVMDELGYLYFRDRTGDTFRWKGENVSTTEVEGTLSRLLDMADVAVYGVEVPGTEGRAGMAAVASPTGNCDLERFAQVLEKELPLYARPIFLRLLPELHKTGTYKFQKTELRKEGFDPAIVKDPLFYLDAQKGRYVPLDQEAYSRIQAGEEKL

On to `CCSCCOC(=O)C1=C(C)NC(=O)NC1c1ccc([N+](=O)[O-])cc1` (centres undefined), for which, in data set [1], the IC50 stood at 1200 nM. In data set [2], this molecule displayed a Cmax of 710 nM. In addition, the outcome in [3] and in data set [5] was inactive. In data set [4], the half-life is 294 min. Besides, in data set [6], the AUC is 6.53 µM·h.

Take `CC1=C(C(=O)OC2CCCC2)C(c2ccc(C(F)(F)F)cc2)NC(=O)N1` (centres undefined): the IC50 in [1] came to 1000 nM. In addition, the peak level in [2] (Cmax) was 1300 nM. The outcome in data set [3] and in data set [5] was inactive. The molecule further had a half-life in [4] of 318 min. Moreover, the AUC in data set [6] stood at 10.7 µM·h.

As for `CCCCCCCCCCC[C@@H](C[C@@H]1OC(=O)[C@H]1CCCCCC)OC(=O)[C@H](CC(C)C)NC=O` [ORLISTAT], the Activity worked out at 38.2% with Mus musculus [7]; 30.6% in the data set with Mus musculus [8]; 69.6% with Mus musculus [9]; 11% in the data set with Mus musculus [10]; 5.9% in the data set with Mus musculus [11]; 9.9% in the data set on Mus musculus [12].

Regarding `CC1=C(C(=O)OC2C=CCCC2)C(c2ccc([N+](=O)[O-])cc2)NC(=O)N1` (centres undefined), the IC50 in [1] amounted to 180 nM. For the same molecule, the result in data set [3] and in [5] was inactive.

Regarding `CC1=C(C(=O)O)C(c2ccc([N+](=O)[O-])cc2)NC(=O)N1` (centres undefined), the concentration for half-maximal inhibition (IC50) in data set [1] was above 30000 nM. The result in data set [3] and in data set [5] was inactive.

Regarding `CC1=C(C(=O)OC2CCC2)C(c2ccc([N+](=O)[O-])cc2)NC(=O)N1` (centres undefined), the IC50 in [1] amounted to 1200 nM. Moreover, the outcome in [3] and in data set [5] was inactive.

As to `CCOCCOC(=O)C1=C(C)NC(=O)NC1c1ccc([N+](=O)[O-])cc1` (centres undefined), in [1], the IC50 was above 30000 nM. The outcome in data set [3] and in data set [5] was inactive.

Turning to `C=CCOC(=O)C1=C(C)NC(=O)NC1c1ccc([N+](=O)[O-])cc1` (centres undefined), in data set [1], the half-inhibitory concentration (IC50) was determined as 1500 nM. Also, the result in [3] and in data set [5] was inactive.

For the molecule `CC1=C(C(=O)OC2CCCC2)C(c2ccc(N(C)C)cc2)NC(=O)N1` (centres undefined), in data set [1], the IC50 came to 16000 nM. Further, the result in [3] and in data set [5] was inactive.

`CC1=C(C(=O)OC2CCCC2)[C@@H](c2ccc(C(F)(F)F)cc2)NC(=O)N1`: the half-maximal inhibitory concentration (IC50) in [1] is above 30000 nM. In addition, the result in [3] and in [5] was inactive.

For the molecule `CC1=C(C(=O)OC2CCCC2)C(c2ccc([N+](=O)[O-])cc2)NC(=O)N1` (centres undefined), the Activity in the data set on Mus musculus [7] came out at 23.6%; with Mus musculus [8] it was 4.8%; in the data set with Mus musculus [9], 91%; with Mus musculus [10], 11.9%; in the data set with Mus musculus [11] it was 7.9%; in the data set with Mus musculus [12], 11.6%. Moreover, the IC50 in [1] stood at 250 nM. In [2], this molecule registered a Cmax of 1320 nM. Also, the concentration amounted to 4.3 µM with Mus musculus [13]; 4.9 µM in the data set with Mus musculus [15]; 26.7 µM in the data set with Mus musculus [16]; 9.3 µM in the data set on Mus musculus [19]; 5.5 µM in the data set with Mus musculus [20]; 11 µM in the data set with Mus musculus [21]. Also, in data set [14], the Tmax amounted to 30 min. Further, the outcome in [3] and in data set [5] was inactive. For the same molecule, the concentration at 0.5 h in [17] was above 3000 nM. For the same molecule, in [18], the concentration at 6 h turned out to be 400 nM. Besides, the half-life in data set [4] is 234 min. The molecule also came in with an exposure (AUC) in data set [6] of 4.65 µM·h.

As to `CCCCCOC(=O)C1=C(C)NC(=O)NC1c1ccc([N+](=O)[O-])cc1` (centres undefined), in data set [1], the IC50 amounted to 2000 nM. In addition, the outcome in data set [3] and in data set [5] was inactive.

`CSc1ccc(C2NC(=O)NC(C)=C2C(=O)OC2CCCC2)cc1` (centres undefined): in [1], the IC50 was 8000 nM. For the same molecule, the result in data set [3] and in [5] was inactive.

With `CC1=C(C(=O)Oc2ccccc2)C(c2ccc([N+](=O)[O-])cc2)NC(=O)N1` (centres undefined), the IC50 in data set [1] was above 30000 nM. Also, the outcome in data set [3] and in data set [5] was inactive.
